This is a sample that favours compounds with a hit; in the whole collection about 3.7% have one here.
procasp3 activ: procaspase-3 (human) activation; recombinant procaspase-3 D3A, Ac-DEVD-pNA absorbance 405 nm; P42574; activation, % at 8.5 µM; hit rate 0.11% among 330,000;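 active means activation above the mean of all tested compounds plus 3 SD, cut at about 21% in these data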;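 further: 0% = DMSO alone and 100% = DMSO wells spiked with extra 5 µM PC-3 D3A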
Target sequence (P42574 whole entry D9A/D28A/D175A): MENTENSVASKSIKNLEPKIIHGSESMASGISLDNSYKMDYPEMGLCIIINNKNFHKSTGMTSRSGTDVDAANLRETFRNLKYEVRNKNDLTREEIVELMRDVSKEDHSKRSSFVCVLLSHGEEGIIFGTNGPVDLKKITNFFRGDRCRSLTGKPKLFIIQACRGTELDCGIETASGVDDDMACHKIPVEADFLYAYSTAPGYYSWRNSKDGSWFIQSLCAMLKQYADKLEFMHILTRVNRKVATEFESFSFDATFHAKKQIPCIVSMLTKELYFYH
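Assay system: Procaspase-3 D3A mutant, all three cleavage aspartates alanine. Buffer or medium: Zinc-free HEPES saline buffer with Triton X-100. Times: 1 h compound preincubation, 2 h substrate hydrolysis at 25 °C. Measured by: 405 nm absorbance of p-nitroaniline, reads at 0 and 120 min. Read-out basis: percent activation relative to control range. Replicates: singlicate.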
aDG glyco up: alpha-DG glycosylation activation. Pro5-aDG cells, alpha-DG glycosylation AlphaScreen (IIH6); 0% Pro5, 100% B10-LARGE cell signal. activation, % at 10 µM. hit rate 0.22% among 360,000;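 active means activation of at least 8% versus controls, or a plate z-score of at least 8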;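 further: Pro5 are CHO cells carrying HIG-tagged alpha-DG that lacks glycosylation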
proCasp7 act: counter-screen: procaspase-7 (human) activation | P55210 | recombinant procaspase-7, Ac-DEVD-pNA absorbance 405 nm; D23A/D198A/D206A triple mutant, cannot self-cleave; scale: DMSO 0, 5 µM enzyme 100 | activation, % at 8.5 µM | hit rate 0.093% among 330,000;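 active means percent activation above the screen-wide mean plus 3 SD, cut at about 25% in these data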
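System: Procaspase-7 triple mutant (PC-7 D3A); measure: % activation from two-timepoint absorbance difference, scaled to controls; times: 1 h compound preincubation, 2 h substrate cleavage, 25 °C; also added: Ac-DEVD-pNA substrate, 400 µM as added; measured by: Epi-absorbance of released pNA at 405 nm, two timepoints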
MPTP inh: inhibitors of mitochondrial permeability transition pore; isolated mouse mitochondria, Ca2+ swelling absorbance, 30 min; inhibition, % at 10 µM; hit rate 1.4% among 360,000; AID 602449;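 active means inhibition of 50% or more, scaled per plate between neutral and stimulator controls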;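 further: 0% = DMSO wells given calcium and 100% = 1 mM EGTA wells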
NR3A LBD binder: NR3A (human) ligand-binding domain modulation | NR3A LBD differential scanning fluorimetry, Tm shift; 0% = protein alone, 100% = glycine-bound protein | Tm shift relative to glycine control, % at 25 µM | hit rate 2.5% among 340,000 | AID 1259313;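 active means melting temperature shift of at least 10% of the positive control shift, at one fixed dose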
The depositor's hits bear a star.

`CCCCN1CC(N(C)CCN(C)C)CS1(=O)=O` (configuration not stated) gave aDG glyco up 0 and MPTP inh -2.
`COc1ccc(C2=NNC(=O)C2(C)Br)cc1` (configuration not stated) gave aDG glyco up 0, MPTP inh -1 and NR3A LBD binder 0.
`COC(=O)c1ccc(CSc2nc3ccccc3c(=O)n2CC(C)C)o1` gave procasp3 activ 5, aDG glyco up 0, proCasp7 act -2, MPTP inh 2 and NR3A LBD binder 20*.
For O=C1Nc2ccccc2Oc2cc([N+](=O)[O-])cc(Oc3ccccc3)c21 the results were procasp3 activ 10, aDG glyco up 1, proCasp7 act 8, MPTP inh 31 and NR3A LBD binder -18.
Cc1[nH]c(=O)[nH]c(=O)c1NC(=O)c1ccccc1[N+](=O)[O-] was read as aDG glyco up 0 and MPTP inh 0.
Screening Nc1nc2ccccc2n1S(=O)(=O)c1ccc(Cl)cc1 returned aDG glyco up 0 and MPTP inh 1.
O=C(Cc1cn(Cc2cccc(Cl)c2)c2ccccc12)N1CCCCCC1 was read as procasp3 activ 3, aDG glyco up 0, proCasp7 act -1, MPTP inh -20 and NR3A LBD binder 17*.
For COc1cc(NC(=O)c2cccc(C)c2)ccc1NC(=O)c1cc2ccccc2o1 the results were procasp3 activ 0, aDG glyco up 0, proCasp7 act 3, MPTP inh 1 and NR3A LBD binder 33*.
Screening CNc1ccc(/C=C/C(=O)c2ccc(C)cc2)cc1[N+](=O)[O-] returned procasp3 activ -1, aDG glyco up 0, proCasp7 act 7, MPTP inh -1 and NR3A LBD binder 21*.
CC1(c2ccc3ccccc3c2)NC(=O)N(CC(=O)N2CCN(Cc3ccccc3)CC2)C1=O (configuration not stated) was read as procasp3 activ 6, aDG glyco up 1, proCasp7 act -6, MPTP inh 12 and NR3A LBD binder -1.
`CCCOC(=O)c1ccc(NC(=O)/C=C/c2cccs2)cc1` gave procasp3 activ -1, aDG glyco up 1, proCasp7 act -3, MPTP inh 19 and NR3A LBD binder 28*.
Screening CCOC(=O)c1c[nH]c(=S)n(-c2ccccc2)c1=O returned procasp3 activ 2, aDG glyco up 0, proCasp7 act -4, MPTP inh -3 and NR3A LBD binder 13*.
`O=c1oc2ccccc2cc1-c1nc2ccccc2o1` gave procasp3 activ 1, aDG glyco up 0, proCasp7 act 2, MPTP inh 1 and NR3A LBD binder 0.
Screening CCOC(=O)C1=C(c2ccccc2)NC(=S)NC1c1cccc([N+](=O)[O-])c1 (configuration not stated) returned procasp3 activ -1, aDG glyco up 0, proCasp7 act 4, MPTP inh 0 and NR3A LBD binder 14*.
CC(=O)N1CCc2c(sc(NC(=O)c3ccc([N+](=O)[O-])o3)c2C#N)C1 was read as aDG glyco up -1, MPTP inh 3 and NR3A LBD binder -4.
For CSc1ccccc1NC(=O)COC(=O)CCc1ccccc1 the results were procasp3 activ -4, aDG glyco up 0, proCasp7 act 4, MPTP inh -5 and NR3A LBD binder 14*.
For O=C(Nc1ccc(NC(=S)NC(=O)c2ccccc2Cl)cc1)c1cccc(Cl)c1 the results were procasp3 activ -4, aDG glyco up 1, proCasp7 act 3, MPTP inh -1 and NR3A LBD binder 18*.
CCCCCCn1c(=O)c(-c2ccccc2)c(O)c2ccccc21 was read as procasp3 activ 2, aDG glyco up 0, proCasp7 act 2, MPTP inh 0 and NR3A LBD binder 12*.
Oc1ccc(-c2[nH]ncc2-c2ccc(Br)cc2)c(O)c1 was read as aDG glyco up 1, MPTP inh 1 and NR3A LBD binder 7.
